According to ChEMBL document CHEMBL5331127, “Discovery of ARD-2051 as a Potent and Orally Efficacious Proteolysis Targeting Chimera (PROTAC) Degrader of Androgen Receptor for the Treatment of Advanced Prostate Cancer” (J Med Chem, 2023):

Target: T1, Cytochrome P450 1A2 (Homo sapiens, UniProt P05177)
T1 sequence (P05177 whole entry): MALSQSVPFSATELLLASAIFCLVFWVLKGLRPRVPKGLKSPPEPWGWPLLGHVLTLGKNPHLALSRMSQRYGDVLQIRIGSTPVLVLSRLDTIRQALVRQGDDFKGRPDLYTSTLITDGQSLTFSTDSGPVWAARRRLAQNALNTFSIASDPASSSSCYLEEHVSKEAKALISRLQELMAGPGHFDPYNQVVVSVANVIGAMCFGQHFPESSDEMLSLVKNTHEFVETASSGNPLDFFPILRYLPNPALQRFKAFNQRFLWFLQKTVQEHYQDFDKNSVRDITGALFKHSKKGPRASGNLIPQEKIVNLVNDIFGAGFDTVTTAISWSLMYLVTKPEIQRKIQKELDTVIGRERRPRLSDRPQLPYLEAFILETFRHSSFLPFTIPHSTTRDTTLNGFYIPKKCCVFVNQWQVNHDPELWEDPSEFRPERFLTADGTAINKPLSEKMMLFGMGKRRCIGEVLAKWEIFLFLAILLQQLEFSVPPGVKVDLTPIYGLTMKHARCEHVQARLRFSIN
Assay: Inhibition of CYP1A2 in human liver microsomes preincubated for 5 mins followed by NADPH addition and measured after 10 mins by LC/MS analysis
Assay type: ADME, Microsome
Method in brief: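 Human liver microsomes (0.2 mg/mL stock) in 0.1 M potassium phosphate pH 7.4, prewarmed 5 min at 37 °C with test compound. Phenacetin as substrate; reaction started with NADPH (8 mM stock) and run 10 min, in duplicate. α-Naphthoflavone as reference inhibitor; LC/MS read-out.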

C[C@H]1CC2(CCN(c3ccc(C(=O)N4CCN(C5CN(c6ccc7c(c6)C(=O)N(C6CCC(=O)NC6=O)C7=O)C5)CC4)cc3)CC2)CN1c1ccc(C#N)c(Cl)c1 (stereo partly specified)
IC50: > 10 µM
